Laboratory results as given in PMC4778717 (ChemMedChem, 2015).
pIC50: −log10 of the molar value. Converted amounts (≈) assume the structure as drawn. Read-outs that look alike come from different tables or passages of the source.

What was measured:
S. aureus K2361 (NorA++) = experiment: Bacteriostatic effect; assay type: cell-based; conditions: Staphylococcus aureus, read-out: Bacteriostatic effect, MIC, NorA++ K2361
S. aureus K2908 (MepA−) = experiment: Bacteriostatic effect; assay type: cell-based; conditions: Staphylococcus aureus, read-out: Bacteriostatic effect, MIC, MepA− K2908
S. aureus Newman = experiment: Bacteriostatic effect; assay type: cell-based; conditions: Staphylococcus aureus, 16 h, read-out: Bacteriostatic effect, MIC, S. aureus Newman
S. aureus K1758 (NorA−) = experiment: Bacteriostatic effect; assay type: cell-based; conditions: Staphylococcus aureus, read-out: Bacteriostatic effect, MIC, NorA− K1758
S. aureus 6538 = experiment: Bacteriostatic effect; assay type: cell-based
EcSecA [1] = target: T1, EcSecA (Escherichia coli, UniProt P10408); experiment: In vitro translocation activity with SecA-liposomes; assay type: biochemical, E. coli; conditions: reconstituted SecA-only liposomes, proOmpA, immunoblots
T1 sequence (P10408 whole entry): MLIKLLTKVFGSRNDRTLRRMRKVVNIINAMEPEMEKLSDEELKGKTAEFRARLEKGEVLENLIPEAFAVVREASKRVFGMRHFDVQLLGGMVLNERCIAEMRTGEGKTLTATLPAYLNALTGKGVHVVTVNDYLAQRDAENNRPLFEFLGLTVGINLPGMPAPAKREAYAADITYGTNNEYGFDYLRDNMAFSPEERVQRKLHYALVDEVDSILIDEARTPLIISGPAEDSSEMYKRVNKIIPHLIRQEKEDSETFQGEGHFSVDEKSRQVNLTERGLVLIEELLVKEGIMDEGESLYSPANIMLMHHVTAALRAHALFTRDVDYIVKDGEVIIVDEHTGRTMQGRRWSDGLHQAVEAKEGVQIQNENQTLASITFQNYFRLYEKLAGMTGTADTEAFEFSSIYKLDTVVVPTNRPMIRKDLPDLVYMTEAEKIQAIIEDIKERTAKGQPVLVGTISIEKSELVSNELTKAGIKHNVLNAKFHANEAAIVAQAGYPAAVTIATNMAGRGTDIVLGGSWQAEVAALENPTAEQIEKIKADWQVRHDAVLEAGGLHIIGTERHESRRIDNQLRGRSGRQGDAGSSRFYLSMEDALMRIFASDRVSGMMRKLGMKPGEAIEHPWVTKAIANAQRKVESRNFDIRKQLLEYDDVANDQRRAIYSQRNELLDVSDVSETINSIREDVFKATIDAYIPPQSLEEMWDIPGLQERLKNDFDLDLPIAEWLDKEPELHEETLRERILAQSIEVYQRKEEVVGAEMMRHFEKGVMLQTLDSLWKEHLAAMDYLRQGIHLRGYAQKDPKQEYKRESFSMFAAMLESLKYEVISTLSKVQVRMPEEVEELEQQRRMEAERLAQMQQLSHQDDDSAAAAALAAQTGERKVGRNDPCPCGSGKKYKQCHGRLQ
Outline: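 Reconstituted SecA-only liposomes (stored at −80 °C, frozen-thawed once), E. coli SecA and proOmpA added separately to translocation buffer before the reaction, with 12 μg liposomes per reaction and varied SecA amounts. Test compound at various concentrations; reaction at 37 °C for 45 min. proOmpA translocation efficiency read by immunoblot.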

SaSecA1 = target: T2, SaSecA1 (Staphylococcus aureus, UniProt O06446); experiment: Ion-channel activity of SecA-liposomes in oocytes, SaSecA1; assay type: biochemical
T2 sequence (O06446 1-843): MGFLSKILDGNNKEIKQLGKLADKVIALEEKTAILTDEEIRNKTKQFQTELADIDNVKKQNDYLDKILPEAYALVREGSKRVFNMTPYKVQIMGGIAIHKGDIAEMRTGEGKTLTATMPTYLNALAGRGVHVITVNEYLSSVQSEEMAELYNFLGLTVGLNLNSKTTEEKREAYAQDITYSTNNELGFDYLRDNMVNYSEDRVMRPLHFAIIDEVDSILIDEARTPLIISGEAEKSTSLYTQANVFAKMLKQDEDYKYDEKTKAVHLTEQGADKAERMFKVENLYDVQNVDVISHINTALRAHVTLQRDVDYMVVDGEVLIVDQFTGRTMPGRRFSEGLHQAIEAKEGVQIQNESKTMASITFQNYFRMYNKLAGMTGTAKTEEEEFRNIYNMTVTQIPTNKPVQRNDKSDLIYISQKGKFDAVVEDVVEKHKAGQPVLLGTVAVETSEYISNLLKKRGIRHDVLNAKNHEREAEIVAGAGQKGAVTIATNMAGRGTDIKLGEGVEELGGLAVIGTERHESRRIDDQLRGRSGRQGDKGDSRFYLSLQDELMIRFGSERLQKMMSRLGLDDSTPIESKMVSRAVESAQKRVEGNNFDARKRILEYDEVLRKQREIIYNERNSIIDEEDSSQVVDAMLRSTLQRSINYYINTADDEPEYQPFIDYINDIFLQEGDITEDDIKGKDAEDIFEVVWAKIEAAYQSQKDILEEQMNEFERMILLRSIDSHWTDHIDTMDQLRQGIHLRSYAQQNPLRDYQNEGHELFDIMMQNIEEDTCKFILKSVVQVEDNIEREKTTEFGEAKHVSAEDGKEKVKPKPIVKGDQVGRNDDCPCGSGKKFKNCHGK

EcSecA [2] = target: T1, EcSecA; experiment: Intrinsic ATPase activity of full EcSecA; assay type: biochemical, E. coli
EcSecA [3] = target: T1, EcSecA; experiment: Ion-channel activity of SecA-liposomes in oocytes, EcSecA; assay type: biochemical, E. coli
Outline: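 SecA reconstituted with liposomes, plus proOmpA, 2 mM ATP, 1 mM Mg(OAc)2 and varied test compound concentrations, was injected into Xenopus laevis oocytes (120 ng liposomes, 120 ng SecA, 14 ng proOmpA per 50 nl). Oocytes were held 3 hr at 23 C, then current was recorded by voltage clamp for 1 min. Net channel current came from inward and outward currents.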

S. aureus Mu3 = experiment: Bacteriostatic effect; assay type: cell-based; conditions: Staphylococcus aureus, MU3, 16 h, read-out: Bacteriostatic effect, MIC, S. aureus Mu3
S. aureus K2068 (MepA++) = experiment: Bacteriostatic effect; assay type: cell-based; conditions: Staphylococcus aureus, read-out: Bacteriostatic effect, MIC, MepA++ K2068
S. aureus Mu50 [4] = experiment: Bacteriostatic effect; assay type: cell-based; conditions: for Fold more effective than vancomycin (MIC) / Fold by which 7b and 12a are more effective than the antibiotic (MIC): S. aureus Mu50; for Fold more effective than vancomycin (MIC): vs vancomycin 8 μg/ml; for MIC: Staphylococcus aureus; for MIC, S. aureus Mu50: MRSA strain Mu50, comparison with clinically used antibiotics; for Fold by which 7b and 12a are more effective than the antibiotic (MIC): label = antibiotic compared
S. aureus Mu50 [5] = experiment: Bactericidal effect; assay type: cell-based; conditions: at 50 μM, 2 hr treatment
Outline: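 S. aureus Mu50 cells in log phase (OD600 ≈ 0.5) were mixed with a range of test compound concentrations and shaken at 1,000 rpm at 37 °C for 2 hr. Cultures were serially diluted in LB broth, plated on LB agar and incubated at 37 °C overnight. Colony-forming units were counted, and the bactericidal effect was taken as the reduction in CFU.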

B. subtilis 168 = experiment: Bacteriostatic effect; assay type: cell-based; conditions: Bacillus subtilis, 168, 16 h, read-out: Bacteriostatic effect, MIC, B. subtilis 168
E. coli NR698 = experiment: Bacteriostatic effect; assay type: cell-based; conditions: Escherichia coli, NR698, 24 h, read-out: MIC, E. coli NR698
S. aureus N315 = experiment: Bacteriostatic effect; assay type: cell-based; conditions: Staphylococcus aureus, N315, 16 h, read-out: Bacteriostatic effect, MIC, S. aureus N315
SpSecA = SpSecA (Streptococcus pyogenes, UniProt Q99Y96); experiment: Ion-channel activity of SecA-liposomes in oocytes, SpSecA; assay type: biochemical
SpSecA, sequence (Q99Y96 whole entry): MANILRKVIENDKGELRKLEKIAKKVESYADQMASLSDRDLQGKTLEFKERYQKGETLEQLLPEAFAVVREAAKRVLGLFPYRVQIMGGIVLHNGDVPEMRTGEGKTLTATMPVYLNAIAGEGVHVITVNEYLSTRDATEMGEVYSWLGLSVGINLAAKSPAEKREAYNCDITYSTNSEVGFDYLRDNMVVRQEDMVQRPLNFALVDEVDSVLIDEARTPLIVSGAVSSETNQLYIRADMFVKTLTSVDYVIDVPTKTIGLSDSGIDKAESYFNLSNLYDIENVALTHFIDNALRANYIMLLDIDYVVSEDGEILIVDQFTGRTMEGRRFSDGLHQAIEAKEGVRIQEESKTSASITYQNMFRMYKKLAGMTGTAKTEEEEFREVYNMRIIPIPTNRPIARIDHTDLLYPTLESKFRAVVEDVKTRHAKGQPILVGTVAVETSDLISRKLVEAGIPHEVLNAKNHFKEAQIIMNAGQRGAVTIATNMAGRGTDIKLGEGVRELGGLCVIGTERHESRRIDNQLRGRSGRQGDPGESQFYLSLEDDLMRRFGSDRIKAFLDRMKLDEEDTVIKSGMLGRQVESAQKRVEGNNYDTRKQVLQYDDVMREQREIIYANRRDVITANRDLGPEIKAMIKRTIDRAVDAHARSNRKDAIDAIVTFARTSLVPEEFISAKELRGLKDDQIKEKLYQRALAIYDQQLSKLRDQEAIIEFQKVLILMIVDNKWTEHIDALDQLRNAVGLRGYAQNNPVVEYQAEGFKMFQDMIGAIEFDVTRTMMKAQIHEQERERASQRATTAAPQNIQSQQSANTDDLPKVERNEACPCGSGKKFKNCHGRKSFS

EcSecAN68 = EcSecAN68 (Escherichia coli, UniProt P10408); experiment: biochemical; parameters: species or system E. coli
EcSecAN68, sequence (P10408 1-610): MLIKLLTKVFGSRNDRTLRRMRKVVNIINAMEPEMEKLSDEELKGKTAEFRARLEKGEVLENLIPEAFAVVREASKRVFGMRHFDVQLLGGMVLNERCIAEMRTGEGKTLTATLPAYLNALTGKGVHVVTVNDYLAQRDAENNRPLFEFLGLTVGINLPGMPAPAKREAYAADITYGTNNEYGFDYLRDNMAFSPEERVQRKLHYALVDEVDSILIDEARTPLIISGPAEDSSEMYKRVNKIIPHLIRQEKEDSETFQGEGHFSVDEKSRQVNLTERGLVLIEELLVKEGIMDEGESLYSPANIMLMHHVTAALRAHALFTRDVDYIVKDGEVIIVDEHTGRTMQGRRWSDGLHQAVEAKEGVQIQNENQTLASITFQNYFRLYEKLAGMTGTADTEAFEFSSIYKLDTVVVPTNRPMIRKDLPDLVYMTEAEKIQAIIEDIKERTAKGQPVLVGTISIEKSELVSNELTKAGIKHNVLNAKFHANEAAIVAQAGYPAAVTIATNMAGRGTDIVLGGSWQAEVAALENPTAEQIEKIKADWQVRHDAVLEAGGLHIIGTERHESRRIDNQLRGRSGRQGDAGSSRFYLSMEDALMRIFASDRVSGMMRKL

BsSecA = BsSecA (Bacillus subtilis, UniProt P28366); experiment: Ion-channel activity of SecA-liposomes in oocytes, BsSecA; assay type: biochemical
BsSecA, sequence (P28366 whole entry): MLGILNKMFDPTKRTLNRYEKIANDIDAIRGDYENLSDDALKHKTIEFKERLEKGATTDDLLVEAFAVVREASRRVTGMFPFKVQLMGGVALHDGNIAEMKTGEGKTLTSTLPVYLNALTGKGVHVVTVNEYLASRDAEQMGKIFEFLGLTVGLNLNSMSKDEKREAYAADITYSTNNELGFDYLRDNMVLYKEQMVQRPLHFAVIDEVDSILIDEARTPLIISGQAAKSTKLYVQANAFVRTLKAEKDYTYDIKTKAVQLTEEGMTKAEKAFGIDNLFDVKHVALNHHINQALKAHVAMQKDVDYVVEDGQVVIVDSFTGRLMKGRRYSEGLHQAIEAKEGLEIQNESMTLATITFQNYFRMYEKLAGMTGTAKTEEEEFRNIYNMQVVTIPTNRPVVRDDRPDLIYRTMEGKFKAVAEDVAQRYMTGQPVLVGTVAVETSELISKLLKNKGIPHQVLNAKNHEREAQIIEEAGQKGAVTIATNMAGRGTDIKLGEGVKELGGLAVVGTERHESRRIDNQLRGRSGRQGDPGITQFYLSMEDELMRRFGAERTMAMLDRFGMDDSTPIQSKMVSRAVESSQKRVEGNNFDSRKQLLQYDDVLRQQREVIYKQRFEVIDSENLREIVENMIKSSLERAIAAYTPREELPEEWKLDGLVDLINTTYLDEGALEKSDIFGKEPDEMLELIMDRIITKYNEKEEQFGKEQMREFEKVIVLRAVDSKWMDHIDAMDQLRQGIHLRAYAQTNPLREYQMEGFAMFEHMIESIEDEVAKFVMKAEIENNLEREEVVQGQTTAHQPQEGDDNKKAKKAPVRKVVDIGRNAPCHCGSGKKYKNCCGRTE
Outline: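 Purified SecA was reconstituted into liposomes. After 3 hr at 23 C, ion current was recorded for 1 min by voltage clamp. Net inward/outward current gave channel opening.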

BaSecA1 = BaSecA1 (Bacillus anthracis, UniProt Q81X26); experiment: biochemical; parameters: species or system B. anthracis
BaSecA1, sequence (Q81X26 whole entry, looked up): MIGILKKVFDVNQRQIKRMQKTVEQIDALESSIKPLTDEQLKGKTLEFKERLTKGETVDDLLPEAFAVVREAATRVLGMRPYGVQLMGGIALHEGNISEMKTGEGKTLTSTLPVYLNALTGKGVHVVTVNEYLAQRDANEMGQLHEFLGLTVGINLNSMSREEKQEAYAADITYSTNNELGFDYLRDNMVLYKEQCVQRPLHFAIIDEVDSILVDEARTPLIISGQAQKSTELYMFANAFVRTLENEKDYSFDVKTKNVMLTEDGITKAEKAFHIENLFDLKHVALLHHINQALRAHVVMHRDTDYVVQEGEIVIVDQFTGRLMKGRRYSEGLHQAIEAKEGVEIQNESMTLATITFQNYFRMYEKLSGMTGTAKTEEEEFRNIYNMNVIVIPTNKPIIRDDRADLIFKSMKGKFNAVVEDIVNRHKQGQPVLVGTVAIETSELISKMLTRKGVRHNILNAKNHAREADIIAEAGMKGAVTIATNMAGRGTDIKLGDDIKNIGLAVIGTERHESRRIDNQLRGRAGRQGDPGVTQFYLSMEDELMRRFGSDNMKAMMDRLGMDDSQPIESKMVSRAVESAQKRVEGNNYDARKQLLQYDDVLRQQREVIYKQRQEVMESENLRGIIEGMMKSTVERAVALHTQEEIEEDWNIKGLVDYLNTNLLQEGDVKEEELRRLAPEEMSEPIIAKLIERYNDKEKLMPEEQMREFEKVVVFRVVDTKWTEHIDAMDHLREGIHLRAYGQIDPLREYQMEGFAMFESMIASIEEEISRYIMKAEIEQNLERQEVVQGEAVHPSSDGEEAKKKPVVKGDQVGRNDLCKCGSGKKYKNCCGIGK

[6] = Staphylococcus aureus, 6538, 16 h, read-out: Bacteriostatic effect, MIC, S. aureus 6538
[7] = Staphylococcus aureus, 6538, 24 h, read-out: MIC, S. aureus 6538
[8] = MRSA, read-out: MIC, S. aureus Mu50
[9] = MU50, 16 h, read-out: Bacteriostatic effect, MIC, S. aureus Mu50

CSc1nc(Cl)cc(Sc2nnc(-c3cc(C(F)(F)F)cc(C(F)(F)F)c3)[nH]2)n1 [Compound 7b, 4-((5-(3,5-Bis(trifluoromethyl)phenyl)-4H-1,2,4-triazol-3-yl)thio)-6-chloro-2-(methylthio)pyrimidine]
MIC (S. aureus K2361 (NorA++)): 3.1 µM (≈ 1.46 µg/mL)
MIC (S. aureus K2908 (MepA−)): 2.1 µM (≈ 0.991 µg/mL)
MIC (S. aureus Newman): 1.6 µM (≈ 0.755 µg/mL)
MIC (S. aureus K1758 (NorA−)): 3.1 µM (≈ 1.46 µg/mL)
MIC (S. aureus 6538; [6]): 3.1 µM (≈ 1.46 µg/mL)
MIC (S. aureus 6538; [7]): 3.1 µM (≈ 1.46 µg/mL)
pIC50 (EcSecA [1]): 5.70
Mode of inhibition, SecA-liposome channel activity, SaSecA (SaSecA1; inhibition kinetics, Figure 4): non-competitive inhibitor
pIC50 (EcSecA [2]): < 3.70
Mode of inhibition, SecA-liposome channel activity, EcSecA (EcSecA [3]; inhibition kinetics, Figure 4): non-competitive inhibitor
MIC (S. aureus Mu3): 3.1 µM (≈ 1.46 µg/mL)
MIC (S. aureus K2068 (MepA++)): 3.1 µM (≈ 1.46 µg/mL)
Fold more effective than vancomycin (MIC) (S. aureus Mu50 [4]): 10 fold
MIC (S. aureus Mu50 [4]; [8]): 0.75 µg/mL
MIC (S. aureus Mu50 [4]; [9]): 1.6 µM
Decrease of CFU of S. aureus Mu50 (S. aureus Mu50 [5]): 2 log units
MIC (B. subtilis 168): 1.6 µM (≈ 0.755 µg/mL)
MIC (E. coli NR698): 4.7 µM (≈ 2.22 µg/mL)
MIC (S. aureus N315): 0.8 µM (≈ 0.377 µg/mL)

polymyxin B
MIC, S. aureus Mu50 (S. aureus Mu50 [4]): 31 µg/mL
Fold by which 7b and 12a are more effective than the antibiotic (MIC) (S. aureus Mu50 [4]): > 40 fold

NC[C@H]1O[C@H](O[C@H]2[C@H](O)[C@@H](O[C@H]3O[C@H](CO)[C@@H](O)[C@H](N)[C@H]3O)[C@H](N)C[C@@H]2N)[C@H](O)[C@@H](O)[C@@H]1O [kanamycin]
MIC, S. aureus Mu50 (S. aureus Mu50 [4]): 1000 µg/mL (≈ 2060 µM)
Fold by which 7b and 12a are more effective than the antibiotic (MIC) (S. aureus Mu50 [4]): > 1300 fold

CO[C@H]1/C=C/O[C@@]2(C)Oc3c(C)c(O)c4c(O)c(c(/C=N/N5CCN(C)CC5)c(O)c4c3C2=O)NC(=O)/C(C)=C\C=C\[C@H](C)[C@H](O)[C@@H](C)[C@@H](O)[C@@H](C)[C@H](OC(C)=O)[C@@H]1C [rifampicin]
Fold by which 7b and 12a are more effective than the antibiotic (MIC) (S. aureus Mu50 [4]): > 1300 fold
MIC (S. aureus Mu50 [4]; [8]): 1000 µg/mL

CN(C)[C@@H]1C(O)=C(C(N)=O)C(=O)[C@@]2(O)C(O)=C3C(=O)c4c(O)cccc4[C@@](C)(O)[C@H]3C[C@@H]12 [tetracycline]
Fold by which 7b and 12a are more effective than the antibiotic (MIC) (S. aureus Mu50 [4]): > 80 fold
MIC (S. aureus Mu50 [4]; [8]): 63 µg/mL

CC1(C)S[C@@H]2[C@H](NC(=O)[C@H](N)c3ccccc3)C(=O)N2[C@H]1C(=O)O [ampicillin]
Fold by which 7b and 12a are more effective than the antibiotic (MIC) (S. aureus Mu50 [4]): > 1300 fold
MIC (S. aureus Mu50 [4]; [8]): 1000 µg/mL

CCn1cc(C(=O)O)c(=O)c2cc(F)c(N3CCNCC3)cc21 [norfloxacin]
Fold by which 7b and 12a are more effective than the antibiotic (MIC) (S. aureus Mu50 [4]): > 330 fold

FC(F)(F)c1cc(-c2nnc(Sc3cc(Cl)nc(Sc4ccccc4)n3)[nH]2)cc(C(F)(F)F)c1 [Compound 12a, 4-((5-(3,5-Bis(trifluoromethyl)phenyl)-4H-1,2,4-triazol-3-yl)thio)-6-chloro-2-(phenylthio) Pyrimidine]
MIC (S. aureus K2361 (NorA++)): 1.8 µM (≈ 0.961 µg/mL)
MIC (S. aureus K2908 (MepA−)): 1 µM (≈ 0.534 µg/mL)
pIC50 (SpSecA): 5.89
MIC (S. aureus K1758 (NorA−)): 1.6 µM (≈ 0.854 µg/mL)
MIC (S. aureus 6538; [6]): 1.8 µM (≈ 0.961 µg/mL)
MIC (S. aureus 6538; [7]): 1.8 µM (≈ 0.961 µg/mL)
pIC50 (EcSecA [1]): 5.32
pIC50 (SaSecA1): 6.00
pIC50 (EcSecAN68): 4.70
pIC50 (EcSecA [2]): < 3.70
pIC50 (BsSecA): 5.64
pIC50 (EcSecA [3]): 5.89
MIC (S. aureus Mu3): 1.6 µM (≈ 0.854 µg/mL)
MIC (S. aureus K2068 (MepA++)): 1.3 µM (≈ 0.694 µg/mL)
Fold more effective than vancomycin (MIC) (S. aureus Mu50 [4]): 18 fold
MIC (S. aureus Mu50 [4]; [8]): 0.43 µg/mL
MIC (S. aureus Mu50 [4]; [9]): 0.8 µM
MIC (B. subtilis 168): 0.8 µM (≈ 0.427 µg/mL)
pIC50 (BaSecA1): 6.00
MIC (E. coli NR698): 3.1 µM (≈ 1.66 µg/mL)
MIC (S. aureus N315): 0.8 µM (≈ 0.427 µg/mL)
